# Screening data from PubChem BioAssay.
# A selection: hits, their analogues and other compounds. The true share with any hit is near 3.7%.
# KCNK9 inh: inhibitors of human KCNK9 two-pore domain potassium channel; B-score at 10 µM; HEK293 KCNK9, FluxOR thallium flux fluorescence; stronger effect = lower value; actives 1.2% (n = 310,000); Q9NPC2; AID 488922;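 active = ratio B-score over 3 SD below the library mean, with starting fluorescence within 5 SD of its mean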;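 note: negative B-score means less thallium flux so channel inhibition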
# Kir21 inh: Kir2.1 (mouse) channel inhibition | actives 0.85% (n = 310,000) | B-score at 10 µM | HEK293-Kir2.1, FluxOR thallium flux fluorescence; stronger effect = lower value | P35561;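 active = fluorescence ratio B-score at or below minus 3 SD of library scores, with starting-brightness B-score within 2 SD, cut at about -4.2 in these data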;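 note: channel flux triggered by added potassium and thallium sulfate stimulus; B-score of peak minus minimum fluorescence over baseline after thallium stimulus; more negative B-score means stronger Kir2.1 block with less thallium influx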
# KCNQ1 pot: human KCNQ1 channel potentiation or activation. P51787. CHO-K1 KCNQ1, thallium flux FluxOR fluorescence; stronger effect = higher value. B-score at 10 µM. actives 0.35% (n = 310,000);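 active = fluorescence ratio B-score, a plate-corrected score, at least three library SD, with initial intensity B-score within 5 SD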
# Target sequence (P51787 whole entry, looked up): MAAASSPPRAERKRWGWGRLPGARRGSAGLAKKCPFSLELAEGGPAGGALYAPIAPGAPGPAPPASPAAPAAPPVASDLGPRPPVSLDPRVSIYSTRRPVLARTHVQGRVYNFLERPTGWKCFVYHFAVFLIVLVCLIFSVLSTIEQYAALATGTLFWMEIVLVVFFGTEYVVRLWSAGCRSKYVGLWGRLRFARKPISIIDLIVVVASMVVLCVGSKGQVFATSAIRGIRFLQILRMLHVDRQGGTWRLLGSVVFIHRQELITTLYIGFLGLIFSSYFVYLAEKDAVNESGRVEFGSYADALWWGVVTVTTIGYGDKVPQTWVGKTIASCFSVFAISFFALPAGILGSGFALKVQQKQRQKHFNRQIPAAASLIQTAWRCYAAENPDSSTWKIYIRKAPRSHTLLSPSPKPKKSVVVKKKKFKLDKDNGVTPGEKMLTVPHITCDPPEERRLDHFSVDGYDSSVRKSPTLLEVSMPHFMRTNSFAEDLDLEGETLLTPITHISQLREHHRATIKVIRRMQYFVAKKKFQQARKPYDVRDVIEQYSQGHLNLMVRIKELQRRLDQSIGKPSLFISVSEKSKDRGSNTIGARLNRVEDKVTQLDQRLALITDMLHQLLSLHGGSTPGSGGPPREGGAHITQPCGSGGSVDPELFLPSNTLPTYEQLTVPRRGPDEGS
#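 Medium – assay buffer, equal DMSO in all wells · Material – CHO-K1 cell line with stable KCNQ1 potassium channel expression · Signal – kinetic FluxOR thallium fluorescence, 10-s 1-Hz baseline, 110-s post-stimulus read · Compound – single concentration per compound, DMSO matched to controls · Schedule – 37 °C overnight plating, 90-min dark dye load, 20-min compound pretreatment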
# hERG protect: compounds protecting human hERG from proarrhythmic drug block; Q12809; activation (rescue from dofetilide block), less the hit threshold, % at 10 µM; CHO-hERG, FluxOR thallium flux, dofetilide IC70 present; actives 0.51% (n = 310,000);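 active = activation above the mean of controls blocked by dofetilide plus 5 SD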;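 note: thallium influx through hERG after potassium depolarization seen as dye fluorescence rise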
# KCNK3 inh: human KCNK3 channel inhibition, primary screen. CHO-KCNK3 thallium flux, FluxOR fluorescence; stronger effect = lower value. O14649. B-score at 10 µM. actives 0.84% (n = 340,000);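 active = B-score under library mean minus 4 SD, starting fluorescence ratio at most library mean plus 5 SD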;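 note: more negative B-score means stronger inhibition of thallium flux through KCNK3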
# KCNQ1 inh: blocks the human KCNQ1 potassium channel; B-score at 10 µM; CHO-K1 KCNQ1, FluxOR thallium flux fluorescence; stronger effect = higher value; P51787; actives 1.3% (n = 310,000);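 active = compounds whose thallium flux B-score, printed positive for inhibition, exceeds three library SD while starting fluorescence stays within three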;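 note: channel opened by potassium depolarization with thallium stimulus after 20 min compound exposure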
# Hits are given with their value; 0 = inactive; - = no result given; ! = repeats disagree.
SMILES,KCNK9 inh,Kir21 inh,KCNQ1 pot,hERG protect,KCNK3 inh,KCNQ1 inh
O=C(COC(=O)C1CCN(C(=O)Nc2ccccc2)CC1)NCC(F)(F)F,0,0,0,0,0,0
C/C(=N\N(c1ccccc1)c1ccccc1)c1ccc(N)cc1,0,0,0,0,0,0
COC(=O)Cn1cnc2c1c(=O)n(C)c(=O)n2C,0,0,0,0,0,0
CCC1CCCCN1S(=O)(=O)c1ccc(NC(=O)c2snnc2C)cc1 (configuration not stated),0,0,0,0,0,0
Cn1ncc2c(O/N=C(\N)c3ccc(C(C)(C)C)cc3)ncnc21,0,0,10,0,0,0
CCOC(=O)c1sc(NC(=O)c2ccccc2C(=O)O)c(C(=O)OCC)c1C,0,0,8,0,0,0
O=C(NC1CCCCC1)C(c1cccs1)N(Cc1cccs1)C(=O)c1cccs1 (configuration not stated),0,0,0,0,0,8
O=C(COc1ccccc1)N(Cc1ccco1)c1ccc(O)cc1,0,0,0,0,0,0
COc1ccccc1-n1c(-c2ccccc2)c[n+]2c1CCc1ccccc1-2,-7.8,-14,0,0,-9.5!,9!
CC(=O)c1cccc(NC(=O)c2ccc(N(Cc3ccccc3)S(C)(=O)=O)cc2)c1,0,0,0,0,0,0
CC(=O)c1ccc(C(=O)N2CCCC(N3CCN(c4ccc(F)cc4)CC3)C2)s1 (configuration not stated),0,0,0,0,0,0
Cc1ccc(OCC(=O)N/N=C/c2cc([N+](=O)[O-])ccc2N2CCCCC2)cc1,-7.45,0,0,0,0,0
O=C(NCCCn1ccnc1)c1ccc(N2CCCCC2)c([N+](=O)[O-])c1,0,0,0,0,0,0
O=C(NCC1CCCO1)c1ccccc1-c1nc(-c2ccc(Cl)cc2)no1 (configuration not stated),0,0,0,0,0,6
COc1cccc(C(=O)NCc2ccc(N3CCN(C(=O)OC(C)(C)C)CC3)cc2)c1,0,0,0,0,0,0
CCN(CC)CCCN1C(=O)c2oc3ccccc3c(=O)c2C1c1cccs1 (configuration not stated),0,0,15,26,-,0
C=CC[C@@H]1C=C[C@H](O/N=C/[C@@H](NS(=O)(=O)c2ccc(C)cc2)[C@H](C)/C=C/CC(=O)OC)[C@@H](CO)O1,0,0,0,0,-,0
CCOC(=O)c1c(NC(=S)Nc2ccc(OC)cc2)sc2c1CCC2,0,0,0,0,0,0
COc1cc(C2C(C#N)=C(N)Oc3cc(O)ccc32)cc2c1OCO2 (configuration not stated),0,0,0,0,0,0
CCN(Cc1ccccc1)C1CCN(Cc2ccc(SC)cc2)CC1,0,-4.64,0,0,0,0
O=C(Nc1cccc(NC(=O)c2cccnc2)c1)c1cccnc1,0,0,0,0,0,0
Cc1ccccc1NS(=O)(=O)c1nnc(NC(=O)c2ccccc2C)s1,0,0,0,0,0,0
CCCn1ncc(CN2CCCC(C(=O)c3cccc(OC(C)C)c3)C2)c1C (configuration not stated),0,0,0,0,0,0
CC(C)(C)c1ccc(-n2nc(C#N)c(Cl)cc2=O)cc1,0,0,0,0,0,0
CCCCCCn1c(N2CCN(c3cccc(Cl)c3)CC2)nc2c1c(=O)[nH]c(=O)n2C,-7.6,0,0,0,0,0
SMILES,KCNK9 inh,Kir21 inh,KCNQ1 pot,hERG protect,KCNK3 inh,KCNQ1 inh
Cc1ccc(S(=O)(=O)c2c(N)n(Cc3ccco3)c3nc4ccccc4nc23)cc1C,0,0,0,0,0,14
CSCCC(NC(=O)c1cccc([N+](=O)[O-])c1)C(=O)O (configuration not stated),0,0,0,0,0,0
CC(C)(C)OC(=O)N1CCC(C(=O)Nc2ccc3c(c2)CCC3)CC1,-,-,-,-,0,-
Cc1nc(-c2ccc(NC(=O)Cc3ccccc3)cc2)cs1,0,0,8,0,0,0
S=c1[nH]c(-c2ccc(Br)cc2)cn1CCc1ccccc1,0,0,0,0,0,0
C=C(C)CSc1cc(C)c(C#N)c2nc3ccccc3n12,0,0,0,0,0,6
O=C(NC(=S)Nc1cccc2c(O)cccc12)c1ccco1,0,0,0,0,0,0
CCC(C)c1ccccc1NC(=O)c1cc2cccc([N+](=O)[O-])c2[nH]1 (configuration not stated),0,0,0,0,0,8
CC(C)(C)c1ccc(OCC(O)CN2CCOCC2)cc1 (configuration not stated),0,0,0,0,0,0
Cc1onc(-c2c(Cl)cccc2Cl)c1C(N)=S,0,0,0,0,0,0
COc1ccccc1CNCC(c1ccccc1)c1ccccc1,0,-8.5,0,0,0,0
COc1ccc(Br)cc1/C=C/C(=O)NC(=S)Nc1ccc(CN2CCOCC2)cc1,0,0,0,0,0,8
CCOC(=O)N1C2=NC(C(=O)OC)=C(C(=O)OC)[C@@H]3N(Cc4ccccc4)c4ccccc4[C@]23C[C@H]1C(=O)OC,-7.7,0,0,0,-,0
O=C(c1ccco1)N1CCN(C(=O)c2ccc(COc3ccc4c(c3)CCC4)o2)CC1,-8.04,0,0,0,0,0
O=C(COc1ccc(Cl)cc1Cl)NC(=S)N1CCCc2ccccc21,0,0,0,13,0,0
COC(=O)C1=C(C)N=C2SC(C)C(=O)N2C1/C=C/c1ccccc1OC (configuration not stated),0,0,0,0,0,0
C/C(=N\NC(=O)CC1N=C(Cc2ccccc2)NNC1=O)c1ccncc1 (configuration not stated),0,0,0,0,0,0
COc1ccccc1C1(CCNC(C)c2cccs2)CCOC(C(C)C)C1 (configuration not stated),0,-8.9,0,0,0,0
Clc1ccc(CNC2CCCC2)c(Cl)c1,0,0,0,0,0,0
CC(CC12CC3CC(CC(C3)C1)C2)NCc1ccccc1O (configuration not stated),0,-5,0,0,0,6
O=C(COC(=O)COc1ccccc1)NC12CC3CC(CC(C3)C1)C2,-,-,-,-,0,-
Cc1cc(Cl)ccc1C(=O)C1CCCN(C(=O)c2cccc(N3CCCC3=O)c2)C1 (configuration not stated),0,0,0,0,0,0
CCCn1c(=N)n(CC(=O)C(C)(C)C)c2ccccc21,0,0,0,0,0,6
O=C(NNC(=O)c1ccccc1O)c1ccc(NS(=O)(=O)c2ccc(F)c(F)c2)cc1,0,0,0,0,0,6
CCN(CC)CCN(C(=O)c1ccc2c(c1)CCCC2)c1nc2c(C)cccc2s1,0,0,0,0,0,8
CN(CCOCCOc1ccc(Cl)cc1Br)Cc1ccccc1,0,-7.3,0,0,0,0
